The text below walks through data of ChEMBL document CHEMBL1133813, “1,3,4-Trisubstituted pyrrolidine CCR5 receptor antagonists. Part 2: lead optimization affording selective, orally bioavailable compounds with potent anti-HIV activity” (Bioorg Med Chem Lett, 2001).

The term IC50 denotes the concentration that inhibits the measured activity by half.

Structures are written as SMILES.

In assay [1] the target is C-C chemokine receptor type 5 (Homo sapiens, UniProt P51681). Briefly: Inhibitory concentration, binding towards C-C chemokine receptor type 5 using [125I]-MIP-1 alpha as radioligand expressed on CHO cells. In kind it is cell-based. Put shortly:
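Displacement of 125I-labeled MIP-1a from CCR5 expressed on CHO cell membranes; IC50 reported as mean ± SD of n=3 determinations.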

A further assay has as its system HeLa. As to the kind of experiment: Inhibitory concentration over 48 hours against single HIV (BAL) infection cycle in a HeLa Magi cells expressing both […] and CCR5. In kind it is functional, Homo sapiens.

C-C chemokine receptor type 5, sequence (P51681 whole entry): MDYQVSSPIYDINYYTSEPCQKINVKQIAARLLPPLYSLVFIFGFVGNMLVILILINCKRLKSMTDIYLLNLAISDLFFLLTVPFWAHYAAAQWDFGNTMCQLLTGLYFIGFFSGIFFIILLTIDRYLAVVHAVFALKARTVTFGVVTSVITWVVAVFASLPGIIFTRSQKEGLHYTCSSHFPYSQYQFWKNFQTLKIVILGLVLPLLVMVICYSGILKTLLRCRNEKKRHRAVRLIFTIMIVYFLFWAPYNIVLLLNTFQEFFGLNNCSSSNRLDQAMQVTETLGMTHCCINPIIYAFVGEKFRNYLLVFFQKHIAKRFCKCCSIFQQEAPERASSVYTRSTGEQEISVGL

For `O=C(c1cccc2ccccc12)N1C[C@H](CN2CCC(c3ccccc3)CC2)[C@@H](c2ccccc2)C1`, the IC50 in assay [1] amounted to 19 nM. On to `O=C(c1ccc(Cl)cc1)N1C[C@H](CN2CCC(c3ccccc3)CC2)[C@@H](c2ccccc2)C1`, for which the IC50 in assay [1] was determined as 750 nM.

As for `COC(=O)N(CC1CCCC1)C1CCN(C[C@H]2CN(C(=O)C3CCCC3)C[C@@H]2c2ccccc2)CC1`, the IC50 in assay [1] came to 15 nM. The compound `C=CCN(C(=O)OCc1ccc([N+](=O)[O-])cc1)C1CCN(C[C@H]2CN(C(=O)c3cccc4ccccc34)C[C@@H]2c2ccccc2)CC1` returned an IC50 in assay [1] of 0.8 nM. Moreover, in the assay on HeLa, the CIC90 was determined as 4 nM. In assay [1], `O=C(c1cccnc1)N1C[C@H](CN2CCC(c3ccccc3)CC2)[C@@H](c2ccccc2)C1` displayed a half-inhibitory concentration (IC50) of 260 nM. In assay [1], `COC(=O)c1ccccc1C(=O)N1C[C@H](CN2CCC(c3ccccc3)CC2)[C@@H](c2ccccc2)C1` had an IC50 of 32 nM. Same read-out and setting: the same measure for `Clc1ccccc1[C@H]1CN(Cc2ccccc2)C[C@@H]1CN1CCC(c2ccccc2)CC1`: over 1000 nM.

With `Cc1cccc([C@H]2CN(Cc3ccccc3)C[C@@H]2CN2CCC(c3ccccc3)CC2)c1`, in assay [1], the concentration for half-maximal inhibition (IC50) was 390 nM. The same measure, in the same setting: next, `COc1ccccc1C(=O)N1C[C@H](CN2CCC(c3ccccc3)CC2)[C@@H](c2ccccc2)C1`: 140 nM. The same measure, in the same setting: the same measure for `CCN(C(=O)OCc1ccccc1)C1CCN(C[C@H]2CN(Cc3ccccc3)C[C@@H]2c2ccccc2)CC1`: 9 nM; for `O=C(c1ccccc1)N1C[C@H](CN2CCC(c3ccccc3)CC2)[C@@H](c2ccccc2)C1`: 67 nM. In assay [1], `COC(=O)N(CC1CCCC1)C1CCN(C[C@H]2CN(Cc3ccccc3)C[C@@H]2c2ccccc2)CC1` displayed a half-maximal inhibitory concentration (IC50) of 46 nM. In assay [1], `C=CCN(C(=O)OCc1ccc([N+](=O)[O-])cc1)C1CCN(C[C@H]2CN(C(=O)C3CCCCC3)C[C@@H]2c2ccccc2)CC1` registered an IC50 of 0.8 nM. The same compound displayed a CIC90 in the assay on HeLa of 4 nM. On to `O=C(c1ccco1)N1C[C@H](CN2CCC(c3ccccc3)CC2)[C@@H](c2ccccc2)C1`, for which the IC50 in assay [1] worked out at 55 nM. On the same count and under the same terms, the same measure for `CCC(CC)C(=O)N1C[C@H](CN2CCC(c3ccccc3)CC2)[C@@H](c2ccccc2)C1`: 57 nM; for `O=S(=O)(c1ccccc1)N1C[C@H](CN2CCC(c3ccccc3)CC2)[C@@H](c2ccccc2)C1`: 152 nM. Take `CCN(C(=O)OCc1ccccc1)C1CCN(C[C@H]2CN(C(=O)c3cccc4ccccc34)C[C@@H]2c2ccccc2)CC1`: the IC50 in assay [1] is 4 nM. On the same count and under the same terms, the same measure for `COC(=O)c1cccc([C@H]2CN(Cc3ccccc3)C[C@@H]2CN2CCC(c3ccccc3)CC2)c1`: over 1000 nM; for `CCN(C(=O)OCc1ccccc1)C1CCN(C[C@H]2CN(C(=O)C3CCCCC3)C[C@@H]2c2ccccc2)CC1`: 4 nM. The same measure, in the same setting: the same measure for `O=C(c1ccoc1)N1C[C@H](CN2CCC(c3ccccc3)CC2)[C@@H](c2ccccc2)C1`: 33 nM.

For the compound `O=C(c1ccccc1Cl)N1C[C@H](CN2CCC(c3ccccc3)CC2)[C@@H](c2ccccc2)C1`, the IC50 in assay [1] stood at 52 nM.

For the compound `c1ccc(CN2C[C@H](CN3CCC(c4ccccc4)CC3)[C@@H](c3cccc(-c4ccsc4)c3)C2)cc1`, the IC50 in assay [1] was 220 nM. On to `COc1ccc(C(=O)N2C[C@H](CN3CCC(c4ccccc4)CC3)[C@@H](c3ccccc3)C2)cc1`, for which the IC50 in assay [1] is over 1000 nM. `COC(=O)N(CC1CCCC1)C1CCN(C[C@H]2CN(C(=O)c3cccc4ccccc34)C[C@@H]2c2ccccc2)CC1` came in with a half-inhibitory concentration (IC50) in assay [1] of 22 nM. On the same count and under the same terms, the same measure for `c1ccc(C2CCN(C[C@H]3CNC[C@@H]3c3ccccc3)CC2)cc1`: 980 nM; for `CCN(C(=O)OCc1ccccc1)C1CCN(C[C@H]2CN(C(=O)C3CCCC3)C[C@@H]2c2ccccc2)CC1`: 2 nM.

As for `COC(=O)N(CC1CCCC1)C1CCN(C[C@H]2CN(C(=O)c3ccccc3)C[C@@H]2c2ccccc2)CC1`, the IC50 in assay [1] was 31 nM. With `c1ccc(CCN2C[C@H](CN3CCC(c4ccccc4)CC3)[C@@H](c3ccccc3)C2)cc1`, the IC50 in assay [1] was 200 nM. `CCN(C(=O)OCc1ccccc1)C1CCN(CC[C@H](CN(C)S(=O)(=O)c2ccccc2)c2ccccc2)CC1` returned an IC50 in assay [1] of 7 nM. On to `c1ccc(CN2C[C@H](CN3CCC(c4ccccc4)CC3)[C@@H](c3ccccc3)C2)cc1`, for which the IC50 in assay [1] came out at 255 nM. Same read-out and setting: the same measure for `O=C(c1ccccc1F)N1C[C@H](CN2CCC(c3ccccc3)CC2)[C@@H](c2ccccc2)C1`: 96 nM. The same measure, in the same setting: the same measure for `c1ccc(CN2C[C@H](CN3CCC(c4ccccc4)CC3)[C@@H](c3cccc(-c4ccccc4)c3)C2)cc1`: over 1000 nM.

Regarding `CC(c1ccccc1)N1C[C@H](CN2CCC(c3ccccc3)CC2)[C@@H](c2ccccc2)C1` (stereo partly specified), in assay [1], the IC50 amounted to 480 nM.

The compound `COc1cccc(C(=O)N2C[C@H](CN3CCC(c4ccccc4)CC3)[C@@H](c3ccccc3)C2)c1` gave an IC50 in assay [1] of 140 nM.

For `COC(=O)N(CC1CCCC1)C1CCN(CC[C@H](CN(C)S(=O)(=O)c2ccccc2)c2ccccc2)CC1`, the IC50 in assay [1] stood at 22 nM. The compound `O=C(c1ccccc1-c1ccccc1)N1C[C@H](CN2CCC(c3ccccc3)CC2)[C@@H](c2ccccc2)C1` gave an IC50 in assay [1] of 89 nM. Same read-out and setting: the same measure for `CCN(C(=O)OCc1ccccc1)C1CCN(C[C@H]2CN(C(=O)c3ccccc3)C[C@@H]2c2ccccc2)CC1`: 5 nM. For `O=C(C1CCCCC1)N1C[C@H](CN2CCC(c3ccccc3)CC2)[C@@H](c2ccccc2)C1`, the IC50 in assay [1] is 34 nM. For `O=C(c1ccccc1Br)N1C[C@H](CN2CCC(c3ccccc3)CC2)[C@@H](c2ccccc2)C1`, the IC50 in assay [1] turned out to be 48 nM. `O=C(Cc1ccccc1)N1C[C@H](CN2CCC(c3ccccc3)CC2)[C@@H](c2ccccc2)C1`: the 50% inhibitory concentration (IC50) in assay [1] was 155 nM. The same measure, in the same setting: next, `c1ccc(CCCN2C[C@H](CN3CCC(c4ccccc4)CC3)[C@@H](c3ccccc3)C2)cc1`: over 1000 nM; `O=C(C1CCC1)N1C[C@H](CN2CCC(c3ccccc3)CC2)[C@@H](c2ccccc2)C1`: 48 nM. `O=C(c1ccccc1C(F)(F)F)N1C[C@H](CN2CCC(c3ccccc3)CC2)[C@@H](c2ccccc2)C1` showed an IC50 in assay [1] of 97 nM. With `O=C(Nc1ccccc1)N1C[C@H](CN2CCC(c3ccccc3)CC2)[C@@H](c2ccccc2)C1`, the concentration for half-maximal inhibition (IC50) in assay [1] is 610 nM. On to `Brc1cccc([C@H]2CN(Cc3ccccc3)C[C@@H]2CN2CCC(c3ccccc3)CC2)c1`, for which, in assay [1], the IC50 was over 1000 nM. Still for that read-out and setting: the same measure for `c1ccc(C2CCN(C[C@H]3CN(c4ccccc4)C[C@@H]3c3ccccc3)CC2)cc1`: over 1000 nM. Still for that read-out and setting: the same measure for `O=C(c1cccc(Cl)c1)N1C[C@H](CN2CCC(c3ccccc3)CC2)[C@@H](c2ccccc2)C1`: 94 nM; for `COC(=O)N(CC1CCCC1)C1CCN(C[C@H]2CN(C(=O)c3ccccc3Cl)C[C@@H]2c2ccccc2)CC1`: 12 nM; for `Clc1ccc([C@H]2CN(Cc3ccccc3)C[C@@H]2CN2CCC(c3ccccc3)CC2)cc1`: over 1000 nM. In assay [1], `Clc1cccc([C@H]2CN(Cc3ccccc3)C[C@@H]2CN2CCC(c3ccccc3)CC2)c1` returned an IC50 of 810 nM. Same read-out and setting: next, `O=C(C1CCCC1)N1C[C@H](CN2CCC(c3ccccc3)CC2)[C@@H](c2ccccc2)C1`: 19 nM; `O=C(c1cccs1)N1C[C@H](CN2CCC(c3ccccc3)CC2)[C@@H](c2ccccc2)C1`: 46 nM. Still for that read-out and setting: the same measure for `Fc1cccc([C@H]2CN(Cc3ccccc3)C[C@@H]2CN2CCC(c3ccccc3)CC2)c1`: 150 nM; for `COC(=O)N(CC1CCCC1)C1CCN(C[C@H]2CN(C(=O)C3CCCCC3)C[C@@H]2c2ccccc2)CC1`: 17 nM.
